# ChEMBL document CHEMBL3393058 (Eur J Med Chem, 2014)
# The source made the active and inactive calls. No cut-off for these calls is given here.
# What was measured:
# [1] = molecular target: T1, Protein tyrosine phosphatase type IVA 3 (Homo sapiens, UniProt O75365); assay: Inhibition of PRL3 (unknown origin) using DiFMUP as fluorogenic phosphate substrate assessed as DiFMUP dephosphorylation
# [2] = molecular target: T2, Protein tyrosine phosphatase type IVA 2 (Homo sapiens, UniProt Q12974); assay: Inhibition of PRL2 (unknown origin) using DiFMUP as fluorogenic phosphate substrate assessed as DiFMUP dephosphorylation
# T2 sequence (Q12974 whole entry): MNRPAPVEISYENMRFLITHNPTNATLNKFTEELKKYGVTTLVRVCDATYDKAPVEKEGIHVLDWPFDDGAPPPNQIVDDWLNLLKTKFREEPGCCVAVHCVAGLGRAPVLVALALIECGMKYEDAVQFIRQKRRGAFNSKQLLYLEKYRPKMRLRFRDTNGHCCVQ
# [3] = molecular target: T3, Protein tyrosine phosphatase type IVA 1 (Homo sapiens, UniProt Q93096); assay: Inhibition of PRL1 (unknown origin) using DiFMUP as fluorogenic phosphate substrate assessed as DiFMUP dephosphorylation
# T3 sequence (Q93096 whole entry): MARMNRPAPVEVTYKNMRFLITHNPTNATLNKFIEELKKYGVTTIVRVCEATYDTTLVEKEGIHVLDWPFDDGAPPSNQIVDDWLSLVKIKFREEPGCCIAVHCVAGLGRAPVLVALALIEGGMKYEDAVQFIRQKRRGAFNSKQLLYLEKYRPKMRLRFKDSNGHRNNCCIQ
# [4] = Solubility in buffer assessed as light scattering; assay type: physicochemical
# Procedure, shortened: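 Light scattering of compounds in phosphatase assay buffer was measured by nephelometry against a buffer blank, across the concentration range used for IC50 determination.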
# [5] = system: HEK293; assay: Cytotoxicity against human HEK293 cells expressing human PRL-3 at 50 to 75 uM after 16 hrs by MTT assay; assay type: cell-based; conditions: hek293, 16 h
# Procedure, shortened: (§1)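 Tetracycline-induced stable HEK293 Flp-In T-REx lines (PRL-1, PRL-2, PRL-3 or empty vector) were seeded at 10000 cells/well. After 24 h, compound or DMSO was added for 16 h. MTT was then added in fresh medium for 4 h at 37 °C, formazan dissolved in DMSO, and A570 read. Data were normalized to DMSO vehicle, run in triplicate in ≥2 independent experiments, with two-sided t-test versus vehicle.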
# [6] = system: HEK293; assay: Cytotoxicity against human HEK293 cells expressing human PRL-1 at 50 to 75 uM after 16 hrs by MTT assay; assay type: cell-based; conditions: hek293, 16 h; procedure, shortened: as §1
# [7] = system: HEK293; assay: Cytotoxicity against human HEK293 cells expressing human PRL-2 at 50 to 75 uM after 16 hrs by MTT assay; assay type: cell-based; conditions: hek293, 16 h; procedure, shortened: as §1
# [8] = system: HEK293; assay: Inhibition of cell proliferation of human HEK293 cells expressing human PRL-3 at 20 uM after 1 to 9 days by MTT assay; assay type: functional, cell-based
# Procedure, shortened: (§2)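 Stable HEK293 lines (PRL-3 or empty vector) were seeded at 1500 cells/well in tetracycline-containing growth medium. Compound or DMSO vehicle was added immediately after seeding. On each indicated day, MTT was added for 4 h at 37 °C, formazan dissolved in DMSO, and absorbance read at 570 nm, in triplicate.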
# [9] = system: HEK293; assay: Inhibition of cell proliferation of human HEK293 cells expressing empty vector at 20 uM after 1 to 9 days by MTT assay; assay type: cell-based; conditions: hek293, 20 µM; procedure, shortened: as §2
# [10] = species: Homo sapiens; assay: Selectivity index, 1 - (inhibition of PRL3/inhibition of VHR) at 50 uM
# [11] = species: Homo sapiens; assay: Selectivity index, 1 - (inhibition of PRL3/inhibition of PTP1B) at 50 uM
# [12] = species: Homo sapiens; assay: Selectivity index, 1 - (inhibition of PRL3/inhibition of TCPTP) at 50 uM
# [13] = system: HEK293; assay: Effect on cell proliferation of human HEK293 cells expressing human PRL-3 at 50 uM after 1 to 9 days by MTT assay; assay type: functional, cell-based; procedure, shortened: as §2
# [14] = system: HEK293; assay: Effect on cell proliferation of human HEK293 cells expressing empty vector at 50 uM after 1 to 9 days by MTT assay; assay type: cell-based; conditions: hek293, 50 µM; procedure, shortened: as §2
# [15] = Drug localization in plasma membrane of HEK293 cells transfected with mKate-PRL-3 at 50 uM incubated for 30 mins by confocal microscopy; assay type: ADME; conditions: human, hek293, 0.5 h
# Procedure, shortened: (§3)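 HEK293 cells were transfected with 0.1 μg mKate-PRL-3 18 h before imaging. Confocal imaging used a 63× oil objective, with mKate excited at 561 nm and compound at 405 nm.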
# [16] = Drug localization in inner membrane compartments of HEK293 cells transfected with mKate-PRL-3 at 50 uM incubated for 30 mins by confocal microscopy; assay type: ADME; conditions: human, hek293, 0.5 h; procedure, shortened: as §3
# [17] = molecular target: T1, Protein tyrosine phosphatase type IVA 3; conditions: HEK293, 75 uM
# [18] = molecular target: T1, Protein tyrosine phosphatase type IVA 3; conditions: HEK293, 50 uM
# [19] = molecular target: T1, Protein tyrosine phosphatase type IVA 3; conditions: HEK293, 12 uM
# [20] = molecular target: T1, Protein tyrosine phosphatase type IVA 3; conditions: HEK293, 50 uM; remark: listed apart in the source
# [21] = molecular target: T1, Protein tyrosine phosphatase type IVA 3; conditions: HEK293, 35 uM
# [22] = molecular target: T1, Protein tyrosine phosphatase type IVA 3; conditions: HEK293, 25 uM
# [23] = molecular target: T1, Protein tyrosine phosphatase type IVA 3; conditions: HEK293, 12 uM; remark: listed apart in the source
# [24] = molecular target: T4, Protein tyrosine phosphatase type IVA 2 (Homo sapiens) (UniProt Q12974); conditions: HEK293, 50 uM
# T4 sequence (whole entry): T2 sequence (Q12974 whole entry)
# [25] = molecular target: T5, Protein tyrosine phosphatase type IVA 1 (Homo sapiens) (UniProt Q93096); conditions: HEK293, 50 uM
# T5 sequence (whole entry): T3 sequence (Q93096 whole entry)
# [26] = system: HEK293; assay: Cytotoxicity against human HEK293 cells expressing empty vector at 75 uM after 16 hrs by MTT assay; assay type: cell-based; conditions: hek293, 16 h; procedure, shortened: as §1
# T1 sequence (O75365 whole entry): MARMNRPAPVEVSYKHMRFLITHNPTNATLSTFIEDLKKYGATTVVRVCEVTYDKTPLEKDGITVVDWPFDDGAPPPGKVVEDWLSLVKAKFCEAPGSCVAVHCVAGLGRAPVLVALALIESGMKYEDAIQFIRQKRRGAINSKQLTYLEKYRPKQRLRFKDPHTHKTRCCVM
solubility [4],solubility kinetic [4] [µM],Compound,Activity [5],Activity [6],Activity [7],Selectivity index [10],Selectivity index [11],Selectivity index [12],IC50 ([1]; read-out: IC50) [µM],further results
–,–,C=CCOC(=O)/C(C#N)=C/c1ccc(OC)cc1,–,–,–,–,–,–,–,IC50 [1]: Not Active; IC50 [2]: Not Active; IC50 [3]: Not Active
soluble,–,Nc1c[nH]c(=O)c2cc(-c3ccccc3)sc12,Non-toxic,Non-toxic,Non-toxic,–,–,–,–,inhibition [8]: Active; Activity [9]: Toxic
soluble,–,O=C(O)c1ccc[n+]2c([O-])c(-c3ccccc3)sc12,Non-toxic,Non-toxic,Non-toxic,0.25,0.25,0.1,–,–
–,138,C=CCOC(=O)/C(C#N)=C/c1cc(Br)c(O)c(OC)c1,Non-toxic,Non-toxic,Non-toxic,–,–,–,–,Activity [13]: inactive; Activity [14]: Non-toxic; Drug uptake [15]: Active; Drug uptake [16]: Not Active; inhibition [17]: Active; inhibition [18]: Active; inhibition [19]: inactive; inhibition [20]: Active; inhibition [21]: Active; inhibition [22]: Active; inhibition [23]: inactive; inhibition [24]: Active; inhibition [25]: Active
–,335,O=C1NC(=S)S/C1=C/c1ccc(-c2ccccc2C(=O)O)o1,Non-toxic,–,–,0.54,0.34,0.22,53,inhibition [17]: inactive
–,–,COC(=O)/C(C#N)=C/c1ccc(O)c(Br)c1,–,–,–,–,–,–,–,Drug uptake [15]: Active; Drug uptake [16]: Active
–,311,C=CCOC(=O)/C(C#N)=C/c1ccc(O)c(Br)c1,Non-toxic,Non-toxic,Non-toxic,–,–,–,–,Activity [26]: Toxic

Compound,solubility [4],solubility kinetic [4] [µM],Activity [5],Activity [6],Activity [7],Selectivity index [10],Selectivity index [11],Selectivity index [12],IC50 ([1]; read-out: IC50) [µM],further results
COc1cc(/C=C(\C#N)C(=O)OC(C)C)cc(Br)c1O,–,144,Non-toxic,Non-toxic,Non-toxic,0.24,0.08,-0.29,69.4,IC50 ([2]; read-out: IC50): 69.4 µM; IC50 ([3]; read-out: IC50): 56.7 µM
CCOC(=O)/C(C#N)=C/c1cc(Br)c(O)c(Br)c1,soluble,–,Toxic,Toxic,Toxic,0.44,0.48,0.24,109,IC50 ([2]; read-out: IC50): 109 µM; IC50 ([3]; read-out: IC50): 89.1 µM
